Reference: PubChem BioAssay
Records with an inconclusive call do not appear.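 The calls were made as follows, unless noted: active = viability increase at or above a cutoff of the median across tested compounds plus 3 SD (cut at about 8.5% in these data, passing the limit was not always enough); inconclusive = some gains above the cutoff, reason not given; inactive = the rest.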

How the values were obtained:
[1] = S. cerevisiae growth inhibition in permissive medium (OD615), pilot counter-assay for S. cerevisiae lifespan shortening project, permissive growth control (AID 705;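 active = growth inhibition above 25% in both replicates, a cutoff set 3 SD above the mean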); conditions: OD615, 24 h, at 10 µM, hits give high values
How it was run: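 System: Engineered DeaD yeast | Buffer or medium: SC raffinose/galactose permissive medium | Incubation: Cells pre-grown 4 h, then 24 h compound exposure, 30 °C humidified | Measured by: Absorbance (optical density) at 615 nm | Read-out: Reduction in yeast growth (OD615)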

[2] = S. cerevisiae growth inhibition in restrictive medium, OD615, pilot screen, restrictive growth control, yeast lifespan reduction project (AID 706;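 active = growth inhibition above a set limit, 3 SD over mean compound inhibition, in both replicates, cut at about 43% in these data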;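 also: modified DeaD lifespan yeast strain shifted to restrictive glucose medium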); conditions: OD615, 48 h, at 10 µM, hits give high values
How it was run: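 Material: modified S. cerevisiae; Medium: glucose-based CSMM-D restrictive medium; Compound dosing: one concentration, 10 µM final, 0.25% DMSO; Incubation: 48 h compound exposure at 30 °C; Measured by: OD615.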

[3] = doxorubicin toxicity protection in MRP-1 cells – H69AR cells, CellTiter-Glo, duplicate, MRP-1 activator project, pilot screen (AID 807); conditions: H69AR viability with doxorubicin, CellTiter-Glo luminescence; at 10 µM; hits give high values;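 also: compound pretreatment 18-22 h then 72 h combined with doxorubicin; 0% = doxorubicin alone and 100% = vehicle without doxorubicin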
[4] = viability of PTEN-null HCT116 cells – cell-based, HCT116 clonal line, CellTiter-Glo, pilot screen (AID 824;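 active = viability at or below 27.92% in each of two runs, the all-compound median minus 4 SD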;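 also: 0% = 20 µM Hyamine control and 100% = vehicle cell control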); conditions: HCT116 PTEN-deleted viability, 60 h, at 10 µM, hits give low values
[5] = RAM pathway blockade in budding yeast – dse1pr::URA3 reporter, 5-FOA selection, pilot screen (AID 869;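 active = inhibition over a set limit, the all-compound mean plus 3 SD, in both replicate runs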;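 also: 0% = DMSO wells with no growth and 100% = 10 µM 1-NA-PP1 with full growth; RAM network block rescues cells from 5-FOA so hits raise OD615 growth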); conditions: S. cerevisiae dse1pr::URA3 5-FOA growth, OD615, 2 d; at 10 µM; hits give high values; strain carries analog-sensitive mutant Cbk1 kinase
[6] = RAM signaling pathway blockade in yeast – S. cerevisiae, Pdr1DBD-CYC8 efflux-inhibited sensitized strain, primary screen (AID 1298;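 active = RAM network inhibition above 8.4% in each of two replicates, 3 SD over the compound average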;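 also: 0% = DMSO untreated cells without growth and 100% = 10 µM 1-NA-PP1 full growth; higher means more yeast growth rescued from 5-FOA killing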); conditions: S. cerevisiae cbk1-as DSE1-URA3 strain, 5-FOA growth OD615, 2 d; at 50 µM; hits give high values

C=C(C)Cn1c(CCCNC(=O)CC)nc2ccccc21
inactive: growth inhibition [1] -5.08% | growth inhibition [2] 14.8% | viability increase [3] -1.27% | viability [4] 96% | inhibition [5] 1.54% | RAM network inhibition [6] -0.92%

CC(C)(Oc1ccc(Cl)cc1)C(=O)OCC(=O)N1CCCC1
inactive: growth inhibition [1] -8.95% | growth inhibition [2] -11% | viability increase [3] -2.58% | viability [4] 96.5% | inhibition [5] 0.455% | RAM network inhibition [6] -1.13%

CCS(=O)(=O)N1CCN(C(=O)c2cccs2)CC1
inactive: growth inhibition [1] -9.68% | growth inhibition [2] -12.3% | viability increase [3] -1.23% | viability [4] 100% | inhibition [5] 3.8% | RAM network inhibition [6] -0.05%

O=C1c2ccccc2N2C(=O)c3ccccc3C2N1Cc1ccco1 (stereo unspecified)
inactive: growth inhibition [1] -9.32% | growth inhibition [2] -5.68% | viability increase [3] -4.74% | viability [4] 85.1% | inhibition [5] 3.68% | RAM network inhibition [6] 3.03%

CCN1C=C(C(=O)OC)C(c2cccc(C)c2)C(C(=O)OC)=C1
inactive: growth inhibition [1] -1.2% | growth inhibition [2] -11.5% | viability increase [3] -3.43% | viability [4] 86% | inhibition [5] 3.02% | RAM network inhibition [6] 4.35%

O=C(Oc1ccc(Cl)cc1)N1CCCCC1
inactive: growth inhibition [1] -8.34% | growth inhibition [2] 3.42% | viability increase [3] 0.94% | viability [4] 103% | inhibition [5] -0.1% | RAM network inhibition [6] 4.56%

Cc1ccc(S(=O)(=O)NC(=O)Nn2c(C)nnc2C)cc1
inactive: growth inhibition [1] -8.7% | growth inhibition [2] -6.25% | viability increase [3] -0.15% | viability [4] 102% | inhibition [5] 0.75% | RAM network inhibition [6] 4.31%

O=C(CCCSc1nc2ccccc2s1)NCc1ccco1
inactive: growth inhibition [1] 1.82% | growth inhibition [2] -1.56% | viability increase [3] -2.85% | viability [4] 86.3% | inhibition [5] 1.28% | RAM network inhibition [6] -0.82%

CCn1nc(C(=O)NC2=NCCS2)c2ccccc2c1=O
inactive: growth inhibition [1] 9.05% | growth inhibition [2] -1.14% | viability increase [3] -2.76% | viability [4] 104% | inhibition [5] 1.19% | RAM network inhibition [6] 3.32%

Cc1nc2ccccc2c(=O)n1CCCO
inactive: growth inhibition [1] -2.92% | growth inhibition [2] 0.055% | viability increase [3] -2.52% | viability [4] 96% | inhibition [5] 2.77% | RAM network inhibition [6] 3.03%

Cn1c(C(=O)NCCCN2CCN(c3ccccc3F)CC2)cc2c(=O)n(C)c3ccccc3c21
inactive: growth inhibition [1] -3.28% | growth inhibition [2] -4.87% | viability increase [3] -8.02% | viability [4] 54.9% | inhibition [5] 0.6% | RAM network inhibition [6] 0.96%

Cc1onc(-c2ccccc2)c1C(=O)Nc1ccc2c(C)cc(=O)oc2c1
inactive: growth inhibition [1] -3.97% | growth inhibition [2] -0.655% | viability increase [3] -2.9% | viability [4] 103% | inhibition [5] 3.31% | RAM network inhibition [6] 2.2%

Cn1cnnc1SCC(=O)c1ccco1
inactive: growth inhibition [1] -5.92% | growth inhibition [2] -3.4% | viability increase [3] -1.08% | viability [4] 106% | inhibition [5] 0.79% | RAM network inhibition [6] 3.27%

COC(=O)C(CC(C)C)Oc1ccc2c(C)cc(=O)oc2c1 (stereo unspecified)
inactive: growth inhibition [1] -10.5% | growth inhibition [2] 5.8% | viability increase [3] -2.47% | viability [4] 92.6% | inhibition [5] 1.14% | RAM network inhibition [6] 1.38%

COc1ccc(C(=O)NC(C)c2nc3ccccc3[nH]2)cc1OC (stereo unspecified)
inactive: growth inhibition [1] -9.91% | growth inhibition [2] -3.65% | viability increase [3] -1.84% | viability [4] 97.9% | inhibition [5] 2.15% | RAM network inhibition [6] 4.78%

Cc1ccc(C(C)NC(=O)c2ccco2)cc1C (stereo unspecified)
inactive: growth inhibition [1] -7.97% | growth inhibition [2] -4.3% | viability increase [3] -3.06% | viability [4] 98.8% | inhibition [5] 0.75% | RAM network inhibition [6] -1.23%

NC(=O)CNC1CC(=O)N(CCc2ccccc2)C1=O (stereo unspecified)
inactive: growth inhibition [1] 2.06% | growth inhibition [2] 4.79% | viability increase [3] -2.49% | viability [4] 98.5% | inhibition [5] 0.77% | RAM network inhibition [6] 1.69%

Cc1ccc(S(=O)(=O)N(CC(=O)N2CCOCC2)C2CCCCC2)cc1
inactive: growth inhibition [1] -7.12% | growth inhibition [2] -1.69% | viability increase [3] -2.71% | viability [4] 103% | inhibition [5] 1.29% | RAM network inhibition [6] 1.99%

CCCC(=O)Nc1cccc(C(=O)Nc2nccs2)c1
inactive: growth inhibition [1] -9.54% | growth inhibition [2] 0.885% | viability increase [3] 0.65% | viability [4] 102% | inhibition [5] 0.285% | RAM network inhibition [6] 0.41%

CCOc1ccc(S(=O)(=O)N(C)c2ccc(OCC(=O)Nc3ccc4[nH]c(=O)[nH]c4c3)cc2)cc1
inactive: growth inhibition [1] -7.61% | growth inhibition [2] -11.1% | viability increase [3] -4.94% | viability [4] 94.1% | inhibition [5] 0.8% | RAM network inhibition [6] 7.12%

COc1cc(/C=N/n2cnnc2)ccc1OC(=O)c1cccnc1
inactive: growth inhibition [1] -8.46% | growth inhibition [2] -8.55% | viability increase [3] -2.5% | viability [4] 97.8% | inhibition [5] 0.985% | RAM network inhibition [6] 0.57%
